From paper PMC12541606 (Acta Pharmaceutica Sinica. B, 2025)
Numbered stars: 1 amine (or outer) side, 2 acyl side, 3 side chain; on linkers, the order of the positions; unused ones are H or OH. Bridge positions count the residues as written; N and C are the ends. Square brackets hold non-standard residues; d marks the D form. Peptide text beside a SMILES is read from it. I, II: the chains in the order shown. * marks the point of attachment. X1 = O=C([C@H](CCCCn1nnc2c1-c1ccccc1N([*:3])Cc1ccccc1-2)N[*:1])[*:2]; Dolaproine = CO[C@@H]([C@@H]1CCCN1)[C@@H](C)C(=O)O; Tyr(SO2F) = N[C@@H](Cc1ccc(OS(=O)(=O)F)cc1)C(=O)O; Dil = CC[C@H](C)[C@H](NC)[C@@H](CC(=O)O)OC; PABC = O=C(OCc1ccc(N[*:1])cc1)[*:2]; X2 = C[C@@H](N*)[C@@H](O)c1ccccc1; Cit = NC(=O)NCCC[C@H](N)C(=O)O; Suc = O=C(CCC(=O)[*:2])[*:1]; NMeV = CN[C@H](C(=O)O)C(C)C; AEEA = NCCOCCOCC(=O)O

Tests used:
Format in all cases: cell-based
[1] = tested on: MDA-MB-468 cells; experiment: Cell viability test; settings: 72 h, CCK-8
[2] = tested on: tubulin; experiment: Immunofluorescent imaging of tubulin organization; settings: MDA-MB-468 cells, 0 to 10 μmol/L, 24 h
[3] = tested on: caspase-3; experiment: Western blotting of cleaved caspase-3; settings: MDA-MB-468 cells, 24 h, 37 °C
Procedure, shortened: (§1)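 MDA-MB-468 cells were seeded and grown 24 h at 37 °C, 5% CO2. PDC test compound was diluted from a 20 mmol/L stock to final 0, 0.1, 0.5, 1, 5 and 10 μmol/L and applied for 24 h. Cells were lysed in RIPA buffer with protease inhibitors and run on SDS-PAGE. Blots were probed for caspase-3, cleaved caspase-3, PARP and β-actin, detected by ECL and quantified by densitometry.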

[4] = tested on: poly ADP-ribose polymerase (PARP); experiment: Western blotting of cleaved PARP; settings: MDA-MB-468 cells, 24 h, 37 °C
Procedure, shortened: as §1

Structure (SMILES): CC[C@H](C)[C@@H]([C@@H](CC(=O)N1CCC[C@H]1[C@H](OC)[C@@H](C)C(=O)N[C@H](C)[C@@H](O)c1ccccc1)OC)N(C)C(=O)[C@@H](NC(=O)[C@H](C(C)C)N(C)C(=O)OCc1ccc(NC(=O)[C@H](CCCNC(N)=O)NC(=O)[C@@H](NC(=O)CCC(=O)N2Cc3ccccc3-c3nnn(CCCC[C@H](NC(=O)COCCOCCNC(=O)COCCOCCNC(=O)[C@@H]4CSCC(=O)N[C@H](Cc5ccccc5)C(=O)N[C@@H](Cc5ccc(OS(=O)(=O)F)cc5)C(=O)N[C@@H](CC(N)=O)C(=O)N[C@@H](C)C(=O)N[C@@H](Cc5ccccc5)C(=O)N5CCC[C@H]5C(=O)N[C@@H](C(C)C)C(=O)N[C@@H](CCCNC(=N)N)C(=O)N[C@@H](Cc5ccc(O)cc5)C(=O)N[C@@H](CC(C)C)C(=O)N[C@@H](CCCCN)C(=O)N[C@@H](CCCCN)C(=O)N[C@@H](Cc5c[nH]c6ccccc56)C(=O)N4)C(N)=O)c3-c3ccccc32)C(C)C)cc1)C(C)C [CP-N1-MMAE] (I: {CH2CO}-[dF][Tyr(SO2F)]NAFPVRYLKKWC[AEEA][AEEA][X1]-NH2 / II: V[Cit][PABC][NMeV]V[Dil][Dolaproine]-X2; linker I:17-II:N via Suc; thioether I:N-I:14)
- area under the dose-response curve (AUC) [1]: 173.3
- tubulin signal (in words) [2]: progressive, concentration-dependent reduction in tubulin signal
- cleavage product of caspase-3, fold relative to untreated controls [3]: 5 fold
- cleavage product of PARP, fold relative to untreated controls [4]: 1.5 fold

Structure (SMILES): CC[C@H](C)[C@@H]([C@@H](CC(=O)N1CCC[C@H]1[C@H](OC)[C@@H](C)C(=O)N[C@H](C)[C@@H](O)c1ccccc1)OC)N(C)C(=O)[C@@H](NC(=O)[C@H](C(C)C)N(C)C(=O)OCc1ccc(NC(=O)[C@H](CCCNC(N)=O)NC(=O)[C@@H](NC(=O)CCC(=O)N2Cc3ccccc3-c3nnn(CCCC[C@H](NC(=O)COCCOCCNC(=O)COCCOCCNC(=O)[C@@H]4CSCC(=O)N[C@H](Cc5ccccc5)C(=O)N[C@@H](Cc5ccc(OS(=O)(=O)F)cc5)C(=O)N[C@@H](CC(N)=O)C(=O)N[C@@H](C)C(=O)N[C@@H](Cc5ccccc5)C(=O)N5CCC[C@H]5C(=O)N[C@@H](C(C)C)C(=O)N[C@@H](CCCNC(=N)N)C(=O)N[C@@H](Cc5ccc(O)cc5)C(=O)N[C@@H](CC(C)C)C(=O)N[C@@H](CCCCN)C(=O)N[C@@H](CCCNC(=N)N)C(=O)N[C@@H](Cc5c[nH]c6ccccc56)C(=O)N4)C(N)=O)c3-c3ccccc32)C(C)C)cc1)C(C)C [CP-N9-MMAE] (I: {CH2CO}-[dF][Tyr(SO2F)]NAFPVRYLKRWC[AEEA][AEEA][X1]-NH2 / II: V[Cit][PABC][NMeV]V[Dil][Dolaproine]-X2; linker I:17-II:N via Suc; thioether I:N-I:14)
- area under the dose-response curve (AUC) [1]: 215.2
- tubulin signal (in words) [2]: progressive, concentration-dependent reduction in tubulin signal

Structure (SMILES): CC[C@H](C)[C@@H]([C@@H](CC(=O)N1CCC[C@H]1[C@H](OC)[C@@H](C)C(=O)N[C@H](C)[C@@H](O)c1ccccc1)OC)N(C)C(=O)[C@@H](NC(=O)[C@H](C(C)C)N(C)C(=O)OCc1ccc(NC(=O)[C@H](CCCNC(N)=O)NC(=O)[C@@H](NC(=O)CCC(=O)N2Cc3ccccc3-c3nnn(CCCC[C@H](NC(=O)COCCOCCNC(=O)COCCOCCNC(=O)[C@@H]4CSCC(=O)N[C@H](Cc5ccccc5)C(=O)NCC(=O)N[C@@H](CC(=O)O)C(=O)N[C@@H](Cc5ccccc5)C(=O)N[C@@H]([C@@H](C)CC)C(=O)N[C@@H](CCCNC(=N)N)C(=O)N[C@@H](CCCNC(=N)N)C(=O)N[C@@H](CC(C)C)C(=O)N[C@@H](C(C)C)C(=O)N5CCC[C@H]5C(=O)N[C@@H](CCCNC(=N)N)C(=O)N[C@@H](CC(C)C)C(=O)N4)C(N)=O)c3-c3ccccc32)C(C)C)cc1)C(C)C [NP-N7-MMAE] (I: {CH2CO}-[dF]GDFIRRLVPRLC[AEEA][AEEA][X1]-NH2 / II: V[Cit][PABC][NMeV]V[Dil][Dolaproine]-X2; linker I:16-II:N via Suc; thioether I:N-I:13)
- area under the dose-response curve (AUC) [1]: 433.7
- tubulin signal (in words) [2]: progressive, concentration-dependent reduction in tubulin signal
